Like-named read-outs stand apart in the source and are kept apart here.
Experiments:
METH self-administration [1] = settings: cited from earlier work
sigma-1 receptors = settings: ref Cao et al, 2016, cited from earlier work; for sigma-1/DAT binding ratio: ratio of binding affinities, Hiranita et al, 2017
[2] = system: cocaine self-administration; settings: cited from earlier work
[3] = system: saccharin self-administration; test: Saccharin self-administration; format: in vivo, rat; settings: rats (Supplemental Figure S3)
locomotion [4] = test: Locomotion during saccharin self-administration; format: in vivo, rat; settings: rats (Supplemental Figure S3)
locomotion [5] = settings: cited from earlier work
[6] = system: cocaine-induced reinstatement; settings: ref Zhang et al, 2017; cited from earlier work
[7] = system: sucrose self-administration; settings: rats; ref Zhang et al, 2017; cited from earlier work
[8] = mouse, previously conducted; ref Supplemental Material; cited from earlier work
METH self-administration [9] = test: Intravenous METH self-administration, short access; format: in vivo, rat; settings: for reduction of METH intake: ShA rats (Supplemental Figure S2)
Summary of the method: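 Rats (225-275 g at start, reverse light cycle, free food/water) trained on i.v. METH, 10-15 sessions, then 10 FR1 sessions of 1 h (ShA) or 6 h (LgA) access. Test compound i.p. (vehicle up to 100 mg/kg), 30 min or 1 h pretreatment, then FR1 session; Latin-square, within-subjects. Mean ± SEM; ANOVA or paired t-test vs vehicle, Holm-Sidak.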

brain stimulation reward = settings: cited from earlier work
[10] = system: cocaine-induced locomotion; settings: ref Zhang et al, 2017; cited from earlier work
[11] = Phase I metabolic stability in rat liver microsomes; format: in vitro ADME
[12] = molecular target: dopamine transporter (DAT); settings: read-out: Ki, DAT affinity; ref Cao et al, 2016; Zhang et al, 2017; cited from earlier work
[13] = ref Cao et al, 2016; cited from earlier work
[14] = Plasma and brain levels after single i.p. dose in rats; format: in vivo; settings: rat
Summary of the method: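 Rats given a single 10 mg/kg i.p. dose, freshly prepared in 10% DMSO and 10% Tween 80 diluted with sterile saline. At 30 and 120 min (n = 3 per time point), CO2 euthanasia. Heparinized cardiac-puncture blood was spun at once for plasma. Brain was dissected and flash-frozen at -80°C.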

[15] = rats, ref Hiranita et al, 2014, 2017
[16] = all doses tested i.p. (JJC8-088 3, 10, 30 mg/kg; JJC8-089 1, 3, 10, 30 mg/kg)
[17] = 10 mg/kg i.p., 30 min post-administration
[18] = 10 mg/kg i.p., 2 h (120 min) post-administration
[19] = 10-30 mg/kg, ref Zhang et al (2017)
[20] = 100 mg/kg i.p., 1 h pretreatment, vs vehicle

| SMILES | sigma-1/DAT binding ratio (sigma-1 receptors) | saccharin (sweetened water) self-administration [3] | locomotion (locomotion [4]) | METH intake, LgA rats entire 6 h session (METH self-administration [9]; 30 mg/kg i.p., vs vehicle) | reduction of METH intake (METH self-administration [9]) | half-life [11] | Ki [12] | brain level [14, 17] | brain level [14, 18] | further results |
| --- | --- | --- | --- | --- | --- | --- | --- | --- | --- | --- |
| NC(=O)C[S+]([O-])C(c1ccccc1)c1ccccc1 (racemic) [(±)-modafinil] |  |  |  |  |  |  |  |  |  | METH self-administration (METH self-administration [1]; 300 mg/kg, very high dose, ref Reichel and See (2012)): significantly decreased |
| CCCCN1[C@@H]2CC[C@H]1CC(OC(c1ccc(F)cc1)c1ccc(F)cc1)C2 (stereo partly drawn) [JHW 007, reference compound] | 0.20-0.23 |  |  |  |  |  |  |  |  | METH self-administration (METH self-administration [1]; [15]): effectively block; cocaine self-administration [2, 15]: effectively block |
| Fc1ccc(C(SCCNCCCc2ccccc2)c2ccc(F)cc2)cc1 [JJC8-016, N-[2-([bis(4-fluorophenyl)methyl]thio)ethyl]-3-phenylpropan-1-amine] |  | significantly reduced | without causing significant locomotor effects | significantly decreased | > 50% | 9 min |  |  |  | affinity for sigma-1 receptors (sigma-1 receptors): high affinities; locomotor activity (locomotion [5]; ref Zhang et al, 2017): without affecting; cocaine-induced reinstatement [6]: effectively inhibited; sucrose self-administration [7]: reduce; brain penetration [8]: good brain penetration; METH intake, LgA rats first hour (METH self-administration [9]; 30 mg/kg i.p., vs vehicle): significantly decreased; METH intake, ShA rats 1 h session (METH self-administration [9]; 30 mg/kg i.p., vs vehicle): significantly decreased; reduction of self-administration (METH self-administration [9]; LgA rats, 1 h time point (Supplemental Figure S2)): > 50%; intracranial self-stimulation (brain stimulation reward; ref Zhang et al, 2017): without affecting; cocaine-induced locomotion [10]: effectively inhibited; cocaine self-administration ([2]; ref Zhang et al, 2017): effectively inhibited |
| [O-][S+](CCN1CCN(CC(O)Cc2ccccc2)CC1)C(c1ccc(F)cc1)c1ccc(F)cc1 (stereo not drawn) [JJC8-088, 1-[4-(2-[(bis[4-fluorophenyl]methyl)sulfinyl]ethyl)piperazin-1-yl]-3-phenylpropan-2-ol] | > 100 | increased | increased |  |  | 39 min | 2.53 nM | very little | nearly undetectable | Ki (sigma-1 receptors; read-out: Ki, sigma1 receptors): 336 nM; t1/2 in mouse liver microsomes [13]: 12.9 min; METH intake, LgA rats entire 6 h session (METH self-administration [9]; all doses tested i.p. (3, 10, 30 mg/kg)): did not affect; METH intake, LgA rats first hour (METH self-administration [9]; [16]): did not significantly change; METH intake, ShA rats 1 h session (METH self-administration [9]; [16]): did not significantly change; levels in both brain and plasma ([14]; 10 mg/kg i.p., 30 min and 2 h): low levels |
| CC(O)CN1CCN(CCSC(c2ccc(F)cc2)c2ccc(F)cc2)CC1 (stereo not drawn) [JJC8-089, 1-[4-(2-[(bis[4-fluorophenyl]methyl)thio]ethyl)piperazin-1-yl]propan-2-ol] | 0.24 | significantly reduced | without causing significant locomotor effects | significantly decreased | > 50% | 14 min | 16.7 nM | 7.6 ± 0.3 nmol/g | 3.6 ± 0.7 nmol/g | affinity for sigma-1 receptors (sigma-1 receptors): high affinities; METH intake, LgA rats first hour (METH self-administration [9]; [16]): only observed a group effect; METH intake, ShA rats 1 h session (METH self-administration [9]; [16]): only observed a group effect; Kp ([14]; brain/plasma, ip, 10 mg/kg): 8 to 9 |
| CC(O)CN1CCN(CC[S+]([O-])C(c2ccc(F)cc2)c2ccc(F)cc2)CC1 (stereo not drawn) [JJC8-091, 1-[4-(2-[(bis[4-fluorophenyl]methyl)sulfinyl]ethyl)piperazin-1-yl]propan-2-ol] |  | significantly reduced | without causing significant locomotor effects | significant reduction |  | 126 min | 289 nM | 0.45 ± 0.18 nmol/g | 0.30 ± 0.015 nmol/g | METH intake, LgA rats entire 6 h session (METH self-administration [9]; 10 mg/kg i.p., vs vehicle): significant reduction; METH intake, LgA rats entire 6 h session (METH self-administration [9]; 56 mg/kg i.p., vs vehicle): significant reduction; METH intake, LgA rats first hour (METH self-administration [9]; 56 mg/kg i.p., vs vehicle): decreased; METH intake, ShA rats 1 h session (METH self-administration [9]; 56 mg/kg i.p., vs vehicle): decreased |
| NC(=O)C[S@@+]([O-])C(c1ccccc1)c1ccccc1 [R-MOD, [R]-2-[(diphenylmethyl)sulfinyl]acetamide, reference compound] |  | did not alter | did not alter |  | > 50% | 55 min |  |  |  | locomotion (locomotion [5]; [19]): increased; METH intake, LgA rats first hour (METH self-administration [9]; [20]): significantly decreased; METH intake, ShA rats 1 h session (METH self-administration [9]; [20]): significantly decreased; METH intake, LgA rats entire 6 h session (METH self-administration [9]; 100 mg/kg i.p., vs vehicle (p = 0.058)): nonsignificant; brain stimulation reward (brain stimulation reward; [19]): enhanced |

— paper PMC5820113 (Neuropharmacology, 2017)
